Published values of several laboratories.
Compare with care: the assays were run in different laboratories.
Observed: cell growth or viability

C#CCOc1ccc2oc(-c3ccc(OC)cc3)c(C(=O)OCC)c2c1CN1CCCCC1
IC50 (J774.A1; resazurin): 8.2 µM

O=c1cc(OCc2cc(-c3ccccn3)no2)c2ccccc2o1
IC50 (DND41; MTS; 72 h): > 100 µM

Nc1cccc2c1C(=O)N(C1CCC(=O)NC1=O)C2=O (centres unmarked)
IC50 (OCI-Ly10; CCK-8; 7 days): 0.36 µM

c1ccc(-c2cc(CNc3cccc4cccnc34)on2)cc1
IC50 (DND41; MTS; 72 h): > 100 µM

CCOc1ccc(C(=O)CC(SCc2ccc(Cl)cc2)C(=O)OC)cc1 (centres unmarked)
EC50 (WM 266-4; MTT; 48 h): 21 µM

C[C@H]1CNCCN1c1nccc(-c2onc3c2CCC[C@@]32CCCc3sc(N)c(C#N)c32)n1
EC50 (NCI-H727; 5 days): 0.406 µM

O=c1cc(OCc2cc(-c3ccc(C(F)(F)F)cc3)no2)c2ccccc2o1
IC50 (DND41; MTS; 72 h): > 100 µM

C[C@H]1CNCCN1c1nccc(-c2noc([C@@]3(C)CCCc4sc(N)c(C#N)c43)n2)n1
EC50 (NCI-H727; 5 days): > 1 µM

Cc1nc(Nc2ncc(C(=O)Nc3c(C)cccc3Cl)s2)cc(N2CC[C@H](O)C2)n1
IC50 (JeKo-1; ATP luminescence; 72 h): > 10 µM

C[C@H]1CN(C)CCCN1c1nccc(-c2noc([C@@]3(C)CCCc4sc(N)c(C#N)c43)n2)n1
EC50 (NCI-H727; 5 days): > 1 µM

COc1cc(C2C3=C(COC3=O)N(CCO)c3cc4c(cc32)CCC4)cc(OC)c1OC (centres unmarked)
IC50 (MCF-12A; ATP luminescence; 48 h): 5.5 µM

COc1ccc(-c2oc3ccc(O)c(CN4CCCCC4)c3c2C(=O)NCc2cn(Cc3ccccc3)nn2)cc1
IC50 (J774.A1; resazurin; 18 h): 8 µM

Clc1ccc(-c2cc(CNc3cccc4cccnc34)on2)c(Cl)c1
IC50 (DND41; MTS; 72 h): 53.9 µM

C[C@H](Oc1nccc(-c2noc([C@@]3(C)CCCc4sc(N)c(C#N)c43)n2)n1)[C@@H]1CCCN1C
EC50 (NCI-H727; 5 days): 0.271 µM
